From ChEMBL document CHEMBL3352044, “Synthesis and structure-activity relationship studies of N-benzyl-2-phenylpyrimidin-4-amine derivatives as potent USP1/UAF1 deubiquitinase inhibitors with anticancer activity against nonsmall cell lung cancer” (J Med Chem, 2014)
The source made the active and inactive calls. No cut-off for these calls is given here.

target: T1, Ubiquitin carboxyl-terminal hydrolase 1/WD repeat-containing protein 48 (Homo sapiens, UniProt O94782+Q8TAF3); assay: Inhibition of human USP1/UAF1 in human […] cells assessed as increase in Ub-PCNA measured after 4 hrs by Western blotting analysis; type: cell-based; details: not given
T1 sequence (O94782 whole entry): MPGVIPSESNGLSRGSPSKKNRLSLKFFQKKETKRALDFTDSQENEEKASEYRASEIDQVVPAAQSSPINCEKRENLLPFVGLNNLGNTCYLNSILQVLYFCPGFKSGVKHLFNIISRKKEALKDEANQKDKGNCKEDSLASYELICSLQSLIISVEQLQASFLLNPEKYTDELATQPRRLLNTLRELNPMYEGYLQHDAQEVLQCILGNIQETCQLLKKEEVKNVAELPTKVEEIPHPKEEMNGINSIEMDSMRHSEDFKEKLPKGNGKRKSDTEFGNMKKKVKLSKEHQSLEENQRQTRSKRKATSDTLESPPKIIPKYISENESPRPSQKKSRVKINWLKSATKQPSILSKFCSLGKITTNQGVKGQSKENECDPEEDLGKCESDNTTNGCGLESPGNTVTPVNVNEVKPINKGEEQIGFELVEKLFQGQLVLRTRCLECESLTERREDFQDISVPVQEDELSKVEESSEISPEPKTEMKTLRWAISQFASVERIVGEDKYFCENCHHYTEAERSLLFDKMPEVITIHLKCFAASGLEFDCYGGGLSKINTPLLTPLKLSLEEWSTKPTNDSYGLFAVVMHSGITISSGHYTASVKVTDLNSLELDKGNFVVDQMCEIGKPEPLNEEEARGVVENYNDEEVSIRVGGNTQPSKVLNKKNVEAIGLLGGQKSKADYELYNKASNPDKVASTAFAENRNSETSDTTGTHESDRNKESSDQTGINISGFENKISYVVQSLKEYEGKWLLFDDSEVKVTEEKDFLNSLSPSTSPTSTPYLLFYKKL
T1 sequence (Q8TAF3 whole entry): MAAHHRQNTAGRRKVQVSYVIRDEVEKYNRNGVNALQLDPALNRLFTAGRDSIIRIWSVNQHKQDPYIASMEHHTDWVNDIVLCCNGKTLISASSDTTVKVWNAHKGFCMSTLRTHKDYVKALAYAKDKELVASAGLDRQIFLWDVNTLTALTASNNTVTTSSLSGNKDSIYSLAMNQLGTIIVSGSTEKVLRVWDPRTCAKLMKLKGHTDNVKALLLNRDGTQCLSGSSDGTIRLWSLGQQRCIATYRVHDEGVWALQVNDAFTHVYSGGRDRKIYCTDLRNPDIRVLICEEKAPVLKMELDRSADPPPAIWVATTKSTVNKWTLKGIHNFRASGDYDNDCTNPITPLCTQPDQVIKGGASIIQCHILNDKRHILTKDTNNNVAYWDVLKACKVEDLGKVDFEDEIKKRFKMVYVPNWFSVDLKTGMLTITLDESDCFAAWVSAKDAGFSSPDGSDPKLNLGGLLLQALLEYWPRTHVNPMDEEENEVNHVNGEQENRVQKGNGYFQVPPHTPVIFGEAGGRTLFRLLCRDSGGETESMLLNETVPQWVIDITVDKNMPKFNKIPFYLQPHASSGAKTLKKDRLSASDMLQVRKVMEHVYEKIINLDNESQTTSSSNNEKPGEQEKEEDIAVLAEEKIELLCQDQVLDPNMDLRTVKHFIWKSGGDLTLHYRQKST

Row | Compound | inhibition
1 | FC(F)(F)c1ccccc1-c1nc(NCc2cccs2)c2ccccc2n1 | Dose-dependent effect
2 | Cc1cnc(-c2ccccc2C(C)C)nc1NCC1CCN(c2cccnc2)CC1 | Dose-dependent effect

target: T1, Ubiquitin carboxyl-terminal hydrolase 1/WD repeat-containing protein 48; assay: Inhibition of human USP1/UAF1 in human H1299 cells assessed as reduction in colony formation up to 25 uM after 7 days; type: cell-based; details: not given

Row | Compound | inhibition
3 | Cc1cnc(-c2ccccc2C2COC2)nc1NCc1ccc(-n2ccnn2)cc1 | inactive

system: Liver microsome; assay: Half life in rat liver microsomes in presence of NADPH; type: ADME; details: not given
How it was run: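 Rat liver microsomes with NADPH; half-life in minutes.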

Row | Compound | t1/2
4 | Cc1cnc(-c2ccccc2C2COC2)nc1NCc1ccc(-c2cccnc2)cc1 | > 30 min
5 | Cc1cnc(-c2ccccc2C(F)F)nc1NCc1ccc(-n2ccnn2)cc1 | 21 min
6 | [2H]C([2H])(Nc1nc(-c2ccccc2C([2H])(C([2H])([2H])[2H])C([2H])([2H])[2H])ncc1C)c1ccc(-n2ccnn2)cc1 | 13 min
7 | [2H]C([2H])(Nc1nc(-c2ccccc2C(C)C)ncc1C)c1ccc(-n2ccnn2)cc1 | 12 min
8 | Cc1cnc(-c2ccccc2C(C)C)nc1NC(C)(C)c1ccc(-n2ccnn2)cc1 | 22 min
9 | [2H]C([2H])([2H])C([2H])(c1ccccc1-c1ncc(C)c(NC(C)(C)c2ccc(-n3ccnn3)cc2)n1)C([2H])([2H])[2H] | 10 min
10 | [2H]C([2H])([2H])C([2H])(c1ccccc1-c1ncc(C)c(NCc2ccc(-n3ccnn3)cc2)n1)C([2H])([2H])[2H] | 9.5 min
11 | [2H]C([2H])([2H])C(c1ccccc1-c1ncc(C)c(NCc2ccc(-n3ccnn3)cc2)n1)C([2H])([2H])[2H] | 7.9 min
12 | Cc1cnc(-c2ccccc2C(C)C)nc1NCc1ccc(-c2cccnc2)cc1 | 5.8 min
13 | Cc1cnc(-c2ccccc2C2CC2)nc1NCc1ccc(-c2cccnc2)cc1 | 6.2 min
14 | Cc1cnc(-c2ccccc2C2CCC2)nc1NCc1ccc(-n2ccnn2)cc1 | 5.1 min
15 | Cc1cnc(-c2ccccc2C2COC2)nc1NCc1ccc(-n2ccnn2)cc1 | > 30 min

target: T1, Ubiquitin carboxyl-terminal hydrolase 1/WD repeat-containing protein 48; assay: Inhibition of human USP1/UAF1 in human […] cells assessed as increase in Ub-PCNA measured at 1 uM after 4 hrs by Western blotting analysis; type: cell-based; details: not given

Row | Compound | Activity
16 | Cc1cnc(-c2ccccc2C(C)C)nc1NCC1CCN(c2cccnc2)CC1 | Active

system: not listed separately; assay: Cytotoxicity against human H1299 cells assessed as reduction in colony formation at 5 uM after 7 days; type: functional; details: NCI-H1299, 168 h, read-out: INH
How it was run: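 H1299 cells seeded at 200 cells/well, attached overnight, then exposed to 5 μM compound or equal volume DMSO. After 7 days, fixed with 20% methanol and stained with 0.1% crystal violet; percent survival scored versus DMSO control.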

Row | Compound | inhibition at 5 µM
17 | CC(C)c1ccccc1-c1nc(NCc2ccc(-c3cccnc3)cc2)c2occc2n1 | > 70%
18 | Cc1cnc(-c2ccccc2C(C)C)nc1NCC1CCN(c2cccnc2)CC1 | > 70%
19 | COc1cnc(-c2ccccc2C(C)C)nc1NCc1ccc(-c2cccnc2)cc1 | > 70%
20 | Cc1cnc(-c2ccccc2C(C)C)nc1NCc1ccc(-n2ccnc2)cc1 | > 70%

target: T1, Ubiquitin carboxyl-terminal hydrolase 1/WD repeat-containing protein 48; assay: Inhibition of human USP1/UAF1 using ubiquitin-rhodamine110 substrate by fluorescence assay; details: not given

Row | Compound | IC50
21 | Cc1cnc(-c2ccccc2C2COC2)nc1NCc1ccc(-c2cccnc2)cc1 | Not Active
22 | c1cncc(-c2ccc(CNc3nc(N4CCCC4)nc4ccccc34)cc2)c1 | Not Active
23 | FC(F)(F)c1ccc(-c2nc(NCc3ccc(-c4cccnc4)cc3)c3ccccc3n2)cc1 | Not Active
24 | c1cncc(-c2ccc(CNc3nc(N4CCOCC4)nc4ccccc34)cc2)c1 | Not Active
25 | c1cncc(-c2ccc(CNc3nc(C4CCCC4)nc4ccccc34)cc2)c1 | Not Active
26 | Cc1cnc(-c2ccccc2C(C)C)nc1NCC1CCN(C)CC1 | Not Active
27 | c1cncc(-c2ccc(CNc3nc(-n4ccnc4)nc4ccccc34)cc2)c1 | Not Active
28 | Cc1cnc(-c2ccccc2C2COC2)nc1NCc1ccc(-n2ccnn2)cc1 | Not Active
29 | FC(F)(F)c1cccc(-c2nc(NCc3ccc(-c4cccnc4)cc3)c3ccccc3n2)c1 | Not Active

target: Ubiquitin carboxyl-terminal hydrolase 1/WD repeat-containing protein 48 (Homo sapiens, UniProt O94782); assay: as above; details: not given
Sequence (O94782 whole entry): as the sequence (O94782 whole entry) above
Sequence (Q8TAF3 whole entry, further chain): as the sequence (Q8TAF3 whole entry) above

Row | Compound | IC50
30 | CC(C)c1ccccc1-c1ncc(N)c(NCc2ccc(-c3cccnc3)cc2)n1 | 310 nM
31 | FC(F)(F)c1ccccc1-c1nc(NCC#Cc2cccnc2)c2ccccc2n1 | 8900 nM
32 | Cc1cnc(-c2ccccc2C(C)C)nc1NCC1CN(c2cccnc2)C1 | 21700 nM
33 | FC(F)(F)c1ccccc1-c1nc(NCc2ccc(N3CCOCC3)cc2)c2ccccc2n1 | 10400 nM
34 | CC(C)c1ccccc1-c1nc2c(c(NCc3ccc(-c4cccnc4)cc3)n1)CCNC2 | 860 nM
35 | FC(F)c1ccccc1-c1nc(NCc2ccc(-c3cccnc3)cc2)c2ccccc2n1 | 1400 nM
36 | O=[N+]([O-])c1ccccc1-c1nc(NCc2ccc(-c3cccnc3)cc2)c2ccccc2n1 | 7800 nM
37 | Cc1ccc(N2CCC(CNc3nc(-c4ccccc4C(C)C)ncc3C)CC2)cn1 | 90 nM
38 | Fc1ccc(CNc2nc(-c3ccccc3C(F)(F)F)nc3ccccc23)cc1 | 3400 nM
39 | COc1ccccc1-c1nc(NCc2ccc(-c3cccnc3)cc2)c2ccccc2n1 | 940 nM
40 | Cc1cnc(-c2ccccc2C(F)F)nc1NCc1ccc(-n2ccnn2)cc1 | 820 nM
41 | Cc1cccc(C(CO)Nc2nc(-c3ccccc3C(C)C)ncc2C)c1 (centres undefined) | 21000 nM
42 | FC(F)(F)c1ccccc1-c1nc(NCc2cccs2)c2ccccc2n1 | 7900 nM
43 | Cc1cnc(-c2ccccc2C(C)C)nc1NCc1ccc(-c2nnn[nH]2)cc1 | 5900 nM
44 | CSc1cnc(-c2ccccc2C(C)C)nc1NCc1ccc(-c2cccnc2)cc1 | 110 nM
45 | FC(F)(F)c1ccccc1-c1nc(NCc2ccc(Cl)c(Cl)c2)c2ccccc2n1 | 10400 nM
46 | CC(C)c1ccccc1-c1nc(NCc2ccc(-c3cccnc3)cc2)c2cccn2n1 | 260 nM
47 | FC(F)(F)c1ccccc1-c1nc(NCc2ccc(-c3cccnc3)cc2)c2ccccc2n1 | 1100 nM
48 | FC(F)(F)c1ccccc1-c1nc(NCc2ccccc2)c2ccccc2n1 | 3100 nM
49 | CC(C)c1ccccc1-c1nccc(NCc2ccc(-c3cccnc3)cc2)n1 | 150 nM
50 | FC(F)(F)c1ccccc1-c1nc(NCc2ccc(-c3cccc(Cl)c3)cc2)c2ccccc2n1 | 2700 nM
51 | Cc1cnc(-c2ccccc2C(C)C)nc1NCC1CCN(c2cccnc2)C1 (centres undefined) | 800 nM
52 | FC(F)(F)c1ccc(CNc2nc(-c3ccccc3C(F)(F)F)nc3ccccc23)cc1 | 8900 nM
53 | CC(C)c1ccccc1-c1nc(NCc2ccc(-c3cccnc3)cc2)c2occc2n1 | 80 nM

Row | Compound | IC50
54 | FC(F)(F)c1cc(-c2ccc(CNc3nc(-c4ccccc4C(F)(F)F)nc4ccccc34)cc2)ccn1 | 4900 nM
55 | FC(F)(F)c1ccccc1-c1nc(NCc2ccc(C3CCCCC3)cc2)c2ccccc2n1 | 9800 nM
56 | CC(C)c1ccccc1-c1ncc(N(C)C)c(NCc2ccc(-c3cccnc3)cc2)n1 | 190 nM
57 | CC(C)c1ccccc1-c1nc2c(c(NCc3ccc(-c4cccnc4)cc3)n1)CCC2 | 160 nM
58 | Cc1cnc(-c2ccccc2C(C)C)nc1NC(C)(C)c1ccc(-n2ccnn2)cc1 | 590 nM
59 | Cc1cnc(-c2ccccc2C(C)C)nc1NCC1CCN(c2cccnc2)CC1 | 80 nM
60 | FC(F)(F)c1ccccc1-c1nc(NCc2ccc(-c3ccccc3)cc2)c2ccccc2n1 | 3700 nM
61 | CC(C)c1ccccc1-c1nc(NCc2ccc(-c3cccnc3)cc2)c2nc[nH]c2n1 | 120 nM
62 | FC(F)(F)c1ccccc1-c1nc(NCc2ccc(-c3ccncc3)cc2)c2ccccc2n1 | 1900 nM
63 | COc1ccc(CNc2nc(-c3ccccc3C(F)(F)F)nc3ccccc23)cc1 | 6200 nM
64 | FC(F)(F)c1ccccc1-c1nc(NCc2ccc(Cl)cc2)c2ccccc2n1 | 4800 nM
65 | Cc1cc(NCc2ccc(-c3cccnc3)cc2)nc(-c2ccccc2C(C)C)n1 | 210 nM
66 | N#Cc1ccc(CNc2nc(-c3ccccc3C(F)(F)F)nc3ccccc23)cc1 | 5700 nM
67 | CC(C)c1ccccc1-c1nc(NCc2ccc(-c3cccnc3)cc2)c2ccccc2n1 | 180 nM
68 | FC(F)(F)c1ccccc1-c1nc(NCc2ccc(-c3cncnc3)cc2)c2ccccc2n1 | 3000 nM
69 | CC(C)c1ccccc1-c1nc(NCc2ccc(-c3cccnc3)cc2)c2sccc2n1 | 110 nM
70 | Cc1cnc(-c2ccccc2CO)nc1NCc1ccc(-c2cccnc2)cc1 | 10500 nM
71 | [2H]C([2H])([2H])C([2H])(c1ccccc1-c1ncc(C)c(NC(C)(C)c2ccc(-n3ccnn3)cc2)n1)C([2H])([2H])[2H] | 760 nM
72 | Cc1ccccc1-c1nc(NCc2ccc(-c3cccnc3)cc2)c2ccccc2n1 | 1100 nM
73 | FC(F)(F)c1ccccc1-c1nc(NCc2ccc3c(c2)OCO3)c2ccccc2n1 | 8400 nM
74 | Cc1cnc(-c2ccccc2C(C)C)nc1NCc1ccc(-c2ccnc(C(F)(F)F)c2)cc1 | 320 nM
75 | FC(F)(F)c1ccccc1-c1nc(NCc2ccc(-c3ccc(Cl)cc3)cc2)c2ccccc2n1 | 3600 nM
76 | Clc1ccccc1-c1nc(NCc2ccc(-c3cccnc3)cc2)c2ccccc2n1 | 2100 nM
77 | CCc1ccccc1-c1nc(NCc2ccc(-c3cccnc3)cc2)c2ccccc2n1 | 780 nM

Row | Compound | IC50
78 | Fc1ccccc1-c1nc(NCc2ccc(-c3cccnc3)cc2)c2ccccc2n1 | 6500 nM
79 | Cc1cnc(-c2ccccc2C(C)C)nc1NCc1cccnc1 | 1300 nM
80 | Cc1cnc(-c2ccccc2C(C)C)nc1NCc1ccc(-c2ccc(F)nc2)cc1 | 80 nM
81 | Cc1cnc(-c2ccccc2C(C)C)nc1NCc1ccc(-c2cccnc2)cc1 | 70 nM
82 | Cc1cnc(-c2ccccc2C2CC2)nc1NCc1ccc(-c2cccnc2)cc1 | 180 nM
83 | CC(C)c1ccccc1-c1ncc(F)c(NCc2ccc(-c3cccnc3)cc2)n1 | 110 nM
84 | CC(C)c1ccccc1-c1nc2c(c(NCc3ccc(-c4cccnc4)cc3)n1)CNC2 | 2900 nM
85 | Cc1nc(-c2ccccc2C(C)C)nc(NCc2ccc(-c3cccnc3)cc2)c1C | 120 nM
86 | Brc1ccccc1-c1nc(NCc2ccc(-c3cccnc3)cc2)c2ccccc2n1 | 1600 nM
87 | Cc1cccc(CNc2nc(-c3ccccc3C(C)C)ncc2C)c1 | 130 nM
88 | CC(=O)c1ccccc1-c1ncc(C)c(NCc2ccc(-c3cccnc3)cc2)n1 | 8700 nM
89 | Cc1ccc(CNc2nc(-c3ccccc3C(F)(F)F)nc3ccccc23)s1 | 5100 nM
90 | Cc1ccc(-c2ccc(CNc3nc(-c4ccccc4C(C)C)ncc3C)cc2)cn1 | 50 nM
91 | Cc1cnc(-c2ccccc2C2CCC2)nc1NCc1ccc(-n2ccnn2)cc1 | 180 nM
92 | Cc1cnc(-c2ccccc2C(C)O)nc1NCc1ccc(-c2cccnc2)cc1 (centres undefined) | 2000 nM
93 | COc1cnc(-c2ccccc2C(C)C)nc1NCc1ccc(-c2cccnc2)cc1 | 70 nM
94 | Cc1cnc(-c2ccccc2C(C)C)nc1NCc1cccs1 | 270 nM
95 | Cc1cnc(-c2ccccc2C(C)C)nc1NCC1CCN(c2cnccn2)CC1 | 140 nM
96 | Cc1cnc(-c2ccccc2C(C)C)nc1NCc1ccc(-n2ccnc2)cc1 | 300 nM
97 | Cc1cnc(-c2ccccc2C(C)C)nc1NCC1CCN(C2COC2)CC1 | 13600 nM
98 | CC(C)c1ccccc1-c1nc(NCc2ccc(-c3cccnc3)cc2)c2ccsc2n1 | 280 nM
99 | FC(F)(F)c1ccccc1-c1nc(NCc2ccc(-c3ccc(Cl)c(Cl)c3)cc2)c2ccccc2n1 | 2200 nM
